High-throughput results: PubChem, Broad Institute
Hits are enriched below; roughly 2.4% of the tested compounds scored in any of these assays.
Cneo AK release – causes C. neoformans cell lysis; lysis activity, % at 15 µM; adenylate kinase release luminescence, 4 h; normalised: neutral wells 0, clomiphene wells 100; 0.2% of 360,000 active; AID 651654;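 active means mean lysis activity across replicates of at least 80%, whatever share of replicates individually reach that level; inactive means mean lysis activity below 80%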
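Material – Cryptococcus neoformans yeast cells · Quantity – 5 × 10^6 yeast cells/mL · Buffer or medium – YPD medium · Compound – single dose · Timing – 4 h static compound exposure, 37 °C, read 1 h post-reagent · Signal – adenylate kinase release luminescence · Read-out basis – lysis from increased AK signal · Benchmarks – Clomiphene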
miR122 inh – inhibitors of miR-122 in Huh7 cells; 0.3% of 340,000 active; Huh7 miR-122 Renilla luciferase sensor, 48 h; neutral wells = 0, positive control = 100; AID 602342; activation (reporter increase), % at 12.5 µM;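 active means mean replicate activation score at least 90 and every replicate individually at or above 90; inconclusive means only one of the two criteria met; inactive means neither criterion met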;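 further: higher luciferase means less miR-122 activity so hits act as miR-122 inhibitors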
GSIS activator – GLuc luminescence reporter in INS-1E cells, primary screen for activators of glucose-dependent secretion of insulin; INS-1E GLuc reporter insulin secretion, 2-3 h; activation, % at 16.6 µM; 0.61% of 370,000 active; AID 743287;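 active means lowest replicate activation of at least 40%, so every replicate reaches that level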;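 further: 0% = median of neutral control wells and 100% = median of IBMX positive control wells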
Rtt109 Vps75 – blocks Candida albicans Rtt109/Vps75 acetyltransferase activity; Q5AAJ8; purified Rtt109/Vps75, ThioGlo CoA-SH fluorescence, 4 h; inhibition, % at 34.9 µM; 0.16% of 330,000 active; AID 540336;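 active means inhibition of at least 50% in every replicate; inconclusive means best replicate reaches 50% inhibition but some replicates fall short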
Target sequence (Q5AAJ8 whole entry, looked up): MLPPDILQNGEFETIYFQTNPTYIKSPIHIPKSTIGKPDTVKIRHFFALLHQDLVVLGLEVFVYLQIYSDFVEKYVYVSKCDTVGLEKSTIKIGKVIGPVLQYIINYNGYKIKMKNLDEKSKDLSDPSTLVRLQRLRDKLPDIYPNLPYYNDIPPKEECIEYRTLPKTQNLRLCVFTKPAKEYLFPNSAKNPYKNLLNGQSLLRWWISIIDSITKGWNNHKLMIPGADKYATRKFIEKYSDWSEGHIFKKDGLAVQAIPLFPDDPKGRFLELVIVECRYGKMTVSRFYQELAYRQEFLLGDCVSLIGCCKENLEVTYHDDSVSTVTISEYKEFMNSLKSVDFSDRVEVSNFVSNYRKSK
dFosB act – enhances mouse delta FosB homodimer DNA binding; P13346; purified delta FosB, TAMRA-CDK5 oligo fluorescence polarization; percent of positive-control signal above neutral wells; activation, % at 25 µM; 0.99% of 340,000 active;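 active means mean activation above about 17%, with every replicate also reaching it, limit read from the data, passing the limit was not always enough; inconclusive means only one of the two conditions met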
Target sequence (P13346 whole entry, looked up): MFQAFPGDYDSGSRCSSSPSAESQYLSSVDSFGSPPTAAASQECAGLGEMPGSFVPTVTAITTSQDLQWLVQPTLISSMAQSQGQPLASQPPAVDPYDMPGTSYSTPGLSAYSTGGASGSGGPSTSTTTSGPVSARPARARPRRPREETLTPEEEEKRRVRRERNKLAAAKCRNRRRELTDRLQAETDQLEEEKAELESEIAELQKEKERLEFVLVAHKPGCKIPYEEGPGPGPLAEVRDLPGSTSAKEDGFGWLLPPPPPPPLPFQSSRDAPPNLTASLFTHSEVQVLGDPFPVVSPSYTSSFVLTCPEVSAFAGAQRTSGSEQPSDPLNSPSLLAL
Env fusion inh – HIV envelope-mediated fusion inhibition; HeLa-JRFL Env/CEM21 cell fusion, luciferase; inhibition, % at 12.3 µM; 1.1% of 360,000 active;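 active means mean replicate inhibition score of at least 50 and every replicate individually at or above 50; inconclusive means only one of the two criteria met; inactive means mean below 50 and not all replicates reaching 50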;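 further: 0% = plate neutral controls and 100% = maraviroc near 300 nM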
Starred values were filed as active, the others as inactive; ? = inconclusive; · = no result shown; [ ] = another dose, or the depositor's remark.

SMILES	Cneo AK release	miR122 inh	GSIS activator	Rtt109 Vps75	dFosB act	Env fusion inh
CC(=O)N(C)C[C@H]1Oc2ccc(NC(=O)NC(C)C)cc2C(=O)N(C)C[C@H]1C	·	·	-2	·	·	·
CCCNC(=O)[C@@H]1[C@@H](CO)[C@@H]2Cn3c(ccc(C4=CCCC4)c3=O)[C@H]1N2C(=O)CC	0	·	0	·	·	-4[16.7 µM]
COC(=O)c1cc2c(c3c4cc(OC)ccc4n(S(=O)(=O)c4ccccc4)c13)C(=O)N(C)C2	·	·	·	·	·	65*
COCCNc1nc(N)c([N+](=O)[O-])c(NCC2CCCO2)n1 (stereo not given)	3	-22	54*	19	-3	-68
Cc1nc2ccccc2n1CC(=O)NC1CCCC1	-1	·	5	51*	-8	13
Cc1ccccc1OCCCN1CCC(C(O)(c2ccccc2)c2ccccc2)CC1	·	·	·	·	·	8
Cc1nn(-c2ccccc2)c2[nH]c(=O)c(CNCc3ccc4c(c3)OCO4)cc12	1	-5	·	2	-15	·
CN(Cc1ccc(F)cc1)C(=O)c1cc(COc2ccc(-n3cncn3)cc2)on1	-2	-5	-41	-15	-4	62*
COc1ccccc1CNC(=O)C(NS(=O)(=O)c1ccc2c(c1)OCCO2)C(C)C (stereo not given)	-1	-1	4	-10	28*	5
Cc1ccc(S(=O)(=O)Nc2cccc(-c3cn4ccsc4n3)c2)cc1	2	142*	·	11	-5	·
CCOC(=O)C1=C(C)Nc2nc(SCc3cccnc3)nn2C1c1ccc(OC)cc1 (stereo not given)	3	-3	6	4	-5	62*
CCOC(=O)c1cnc(SCc2nc(N)nc(Nc3ccc(C)cc3)n2)nc1N	-3	-2	1	-10	48*	·
Cn1cccc1-c1nc2ccc(NC(=O)c3ccco3)cc2[nH]1	-2	8	·	2	-5	-169
O=C(O)C[C@H]1C=C[C@@H](NC(=O)Nc2ccccc2)[C@@H](CO)O1	-3	·	-4	·	·	11[16.7 µM]
CCC(Sc1nc(C)cc(C)n1)C(=O)Nc1nccs1 (stereo not given)	1	-8	55*	-3	-4	1
CC1(C)C2CC=C(/C=N/NC(=S)NCCc3ccccc3)C1C2 (stereo not given)	·	·	·	-7	-1	67*
COc1ccc(-c2c(-c3cc(OC)cc(OC)c3)n(C)c3ccc(-c4ccc5c(c4)OCCO5)cc23)cc1	3	6	-1	-7	4	56*
COc1ccccc1CNC(=O)Nc1cccs1	-2	5	7	-1	3	·
CCCCC1Cc2[nH]c(=S)[nH]c(=O)c2C(C(C)C)O1 (stereo not given)	·	·	42*	·	·	-1
O=C(Nc1ccc(Cl)c([N+](=O)[O-])c1)C(NCCCO)c1ccccc1 (stereo not given)	0	226*	-6	4	-1	-2
CCCCNS(=O)(=O)c1ccc2nc(-c3cccnc3)cc(C(=O)NC3CCCC3)c2c1	·	97*	7	-5	0	8
CC1(C)CC(=O)C(C=NC2CCCCC2)=C(O)C1	-1	2	-2	-8	2	·
COc1cccc(-c2csc3ncnc(Sc4nnnn4C)c23)c1	0	-12	53*	-4	-10	-151
CCOc1ccc(N(C(=O)Cn2nnc3ccccc32)C(C(=O)NC(C)(C)CC)c2cccn2C)cc1 (stereo not given)	-5	-3	·	-4	-19	·
CCN(CCCNC(=O)CC(C(=O)N1CCc2ccccc21)n1ccnc1)c1ccccc1 (stereo not given)	0	2	-31	-1	-13	63*
SMILES	Cneo AK release	miR122 inh	GSIS activator	Rtt109 Vps75	dFosB act	Env fusion inh
COc1cc(S(=O)(=O)Nc2ccccc2N2CCCCC2)ccc1NC(C)=O	-1	111*	-14	-1	-13	·
CC(=O)Nc1ccc(S(=O)(=O)NCCc2ccc(S(N)(=O)=O)cc2)cc1	-11	226*	19	8	-2	-48
CNC[C@H]1OCCCC[C@H](C)Oc2ccc(NC(=O)NC3CCCCC3)cc2C(=O)N([C@H](C)CO)C[C@@H]1C	6	-3[16.7 µM]	-4	·	·	13[16.7 µM]
COc1cc(-c2nc(-c3ccc(NC(=O)c4ccc(Br)o4)cc3)no2)cc(OC)c1OC	-10	-4	·	·	49*	11
COc1cc(OC)cc(C(=O)Nc2nc3ccc(S(C)(=O)=O)cc3s2)c1	-4	·	-8	-6	-7	-71
CCN(CC)CC#CCC(C)(c1ccccc1)c1ccccc1	0	4	-20	8	2	65*
c1ccc(C2=NNC(=NCc3ccc4c(c3)OCO4)SC2)cc1	2	0	1	-3	-6	·
O=S(=O)(c1ccccc1)N1CCCCN2[C@H](C1)[C@H](c1ccc(-c3cncnc3)cc1)[C@@H]2CO	-3	-5[16.7 µM]	-11	·	·	·
Cc1cc(O)c(C(C)C)cc1C1(c2cc(C(C)C)c(O)cc2C)OC(=O)c2ccccc21	-3	40	-19	20	-6	68*
COc1ccc2c3c([nH]c2c1)[C@@H](CO)N(C(=O)c1cnccn1)CC31CCN(S(C)(=O)=O)CC1	·	·	30	·	·	·
COc1ccc(N2CCN(C(=O)CSc3nnc(-c4cccnc4)n3-c3ccccc3)CC2)cc1	1	-9	·	53*	-3	10
C[C@@H]1CN([C@H](C)CO)C(=O)c2cc(C#CCN(C)C)cnc2O[C@@H]1CN(C)C(=O)c1cccnc1	2	-2[16.7 µM]	7	·	·	-18[16.7 µM]
CC1CCN(S(=O)(=O)c2cc([N+](=O)[O-])ccc2Cl)CC1	·	·	-1	·	4	-3
